From PubChem BioAssay AID652260 (The Scripps Research Institute Molecular Screening Center, 2013)
The campaign covered roughly 3,500 compounds. About 1,000 (29%) were called active. Not all results are given here. Values without a mark were called inactive.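 How the source made its calls: active means activation above its plate's cutoff, the mean activation of tested wells plus 3 SD (cut at about 7.9% in these data); inactive means the rest.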

experiment: SMARCA2 (BRM) function activators, confirmation, cell-based, luminescence, triplicate (AID 652260); details: MG213 cells, MMTV-luciferase with dexamethasone, overnight, at 9.1 µM, active compounds read high, DMSO wells 0%, reference activator 100%, MG213 cells expressing E1A, Rb sequestered
Outline: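 Assay system: MG213 MMTV-luciferase reporter cells; Quantity: 600 cells in each well; Incubation: compound exposure 24 h at 37 °C after 1-day dexamethasone priming; Read-out basis: % activation relative to DMSO and positive-control wells; Measured by: OneGlo luminescence, 15 min room-temperature incubation; Benchmarks: DMSO wells as low control, reference activator compound as high.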

SMILES	activation
O=C(Nc1nnc(CCc2ccccc2)s1)C1CCCO1 (stereo not drawn)	1.02%
CCCCn1nnnc1C(c1cc2ccccc2o1)N(C)Cc1ccc(Cl)c(Cl)c1 (stereo not drawn)	-4.28%
COc1cc(CN2CCC(C(N)=O)CC2)ccc1OCc1ccccc1	13% (active)
COC(=O)c1sc(-c2ccc(C(C)(C)C)cc2)cc1NC(=O)/C=C/C(=O)O	-3.23%
Cc1ccc(C(=O)CSc2ccccc2C(=O)O)cc1	16.1% (active)
Cc1noc(C)c1S(=O)(=O)N(C)C[C@H]1Oc2c(NC(=O)Nc3ccc4c(c3)OCO4)cccc2C(=O)N([C@H](C)CO)C[C@@H]1C	-2.45%
COc1ccc(S(=O)(=O)NC(C)C(=O)N2CCCCCC2)cc1 (stereo not drawn)	-2.64%
Cc1ccc(-c2nc3ccc(Cl)cn3c2Cc2ccccc2)cc1	3.06%
O=C(CCCc1ccccc1)NCc1ccccc1	8.8% (active)
CC(=O)Oc1ccc(C(=O)Nc2nccs2)cc1	6.25%
C=C1C(=O)[C@]23C[C@H]1CCC2[C@@]1(C)C(C[C@@H]3O)[C@](C)(C(=O)O)CC[C@@H]1O (stereo partly drawn)	28.4% (active)
COc1ccc(/C=C/C(=O)Nc2ccc(C34CC5CC(CC(O)(C5)C3)C4)cc2)cc1OC	15.3% (active)
CCOC(=O)Nc1ccc(NC(=O)OCC)cc1	-0.46%
Cn1c2ccc(F)cc2c2nnc(NN)nc21	-1.11%
Cc1ccnc(Nc2nc3ccccc3s2)n1	10% (active)
CC(=O)c1cccc(-c2cnc3c(NC=O)cc(-c4ccc(N5CCN(C)CC5)cc4)cn23)c1	16.5% (active)
C=CC(=O)OCCOCCOCCOCCOC(=O)C=C	7.95% (active)
O=C(Nc1ccc2c(c1)CCC2)c1ccc(Br)s1	10.8% (active)
O=C(Nc1ccc(F)cc1)c1cc2c(s1)CCCC2	9.06% (active)
COc1ccc2ccccc2c1CNCc1ccccn1	0.73%
CCCOc1ccc(-c2nc(N)n[nH]2)cc1	4.15%
O=C(CSc1nc2ccccc2[nH]1)c1cccs1	2.82%
Cc1cc(C)nc(Nc2n[nH]c(-c3ccccc3N)n2)n1	5.41%
COc1ccc(OCCCC(=O)NCCc2ccccc2)cc1	1.28%
Cc1ccccc1C#CC1=CC(=O)CC(C)(C)C1	1%

SMILES	activation
Cc1nc(-c2nnc(SCC(=O)Nc3cc(C(F)(F)F)cc(C(F)(F)F)c3)n2C)cs1	-3.07%
Cn1cc(/C=C/C(=O)N2CCCC(C(=O)c3ccc(C(F)(F)F)cc3)C2)cn1 (stereo not drawn)	1.67%
COc1ccc(NC(=O)c2sccc2SCC#N)cc1	0.37%
CCCCNC(=O)C1CCC(CNS(=O)(=O)c2ccc(NC(C)=O)cc2)CC1 (stereo not drawn)	-3.14%
CCN(CC)C(=O)CSc1nnc(-c2cccc(OC)c2)o1	8.07% (active)
Cc1ccc(N/C=C/C(=O)c2ccccc2)cc1C	0.64%
CC(=O)c1sc(NC(=O)c2ccc(C)cc2)nc1C	6.35%
CN(C)S(=O)(=O)c1ccc2oc(SCC(=O)Nc3ccccc3F)nc2c1	7.95% (active)
CC(=O)c1ccc(NC(=O)c2sc3nc4n(c(=O)c3c2C)CCCCC4)cc1	-0.4%
Cc1noc(C)c1/C=N/Nc1ccc2ccccc2n1	4.24%
C/C(CC(=O)NC(C)(C)C)=N\NC(=O)c1ccco1	5.29%
O=c1c2c(nc3n1CCCCC3)sc1c(O)cccc12	15.2% (active)
Cc1cccc(-n2c(O)c(C=Nc3ccccc3N)c(=O)[nH]c2=O)c1	11.1% (active)
Oc1cccc2ccc(/C=C/c3ccc(Br)s3)nc12	12.9% (active)
CC(=O)Nc1cc(-c2ccc(N3CCN(C)CC3)cc2)cn2c(-c3ccc(F)cc3)cnc12	17.5% (active)
COC(=O)c1ccc(NCc2cc(O)ccc2O)cc1	1.42%
CN(C)CCNC(=O)c1cccc(-c2cnc3c(NC=O)cc(-c4cccc(C(F)(F)F)c4)cn23)c1	-12.7%
CN(C)C(=S)N=c1ssc(=S)n1Cc1ccco1	15.4% (active)
O=C(O)c1cccc(N=NN2CCCCCC2)c1	12.5% (active)
COc1ccccc1OCC(=O)O/N=C(\N)c1ccccn1	10.6% (active)
CC1(C)CC(=O)C=C(NCCCNC2CCCCC2)C1	-0.17%
COc1ccc(-c2cc3ncccc3cn2)cc1	8.92% (active)
Cc1cc(C)n2nc(CNS(=O)(=O)c3c(F)c(F)c(F)c(F)c3F)nc2n1	19.1% (active)
O=C1Cc2cc(S(=O)(=O)Nc3cccc(F)c3)ccc2N1	0.74%
COCC(C)n1c(SCc2ccc(C(=O)OC)o2)nc2ccccc2c1=O (stereo not drawn)	0.09%

SMILES	activation
O=[N+]([O-])c1ccc2c(c1)Nc1nc3ccccc3nc1N2	24.9% (active)
COc1ccc(C)cc1S(=O)(=O)N(CC(=O)Nc1cccc([N+](=O)[O-])c1)c1ccc(C)cc1	0.21%
Cc1ccc(NC(=O)c2cc3ccccc3o2)cc1	10.6% (active)
Cc1cc(O)c(NC(=O)c2ccc(C)c([N+](=O)[O-])c2)cc1C	5.6%
Cc1ccc(NC(=O)C(=O)NCc2ccco2)c(C)c1	0.78%
Cn1sc(=O)c2cc(S(=O)(=O)NC3CC3)ccc21	-1.88%
Cc1cc(C(=O)NNC(=S)Nc2ccccc2C)cs1	3.37%
Cc1ccccc1C1=N/C(=C/c2cccnc2)C(=O)O1	0.02%
CCCCCCOC(=O)NCC(O)c1ccccc1 (stereo not drawn)	12.4% (active)
CC(C)c1ccc(NC(=S)NC2CC3C=CC2C3)cc1 (stereo not drawn)	6.89%
O=C(O)c1ccc(COc2c(F)c(F)cc(F)c2F)o1	-2.71%
CC(C)Cc1nnc(NC(=O)CCNC(=O)c2ccccc2Cl)s1	-0.13%
O=C(N[C@H]1CC[C@H](CC(=O)N2CCCCC2)O[C@@H]1CO)c1cccc(F)c1	0.05%
Cc1ccc(F)c(NC(=O)CCc2ccccc2)c1	5.33%
CN(C)c1nc(=Nc2cccc(Cl)c2)ss1	-15.3%
COC(=O)Cc1nnn2c1[C@H](C)[C@H](c1ccccc1[N+](=O)[O-])OCC2	0.13%
CCc1ccc[n+](-c2nc([O-])sc2C=O)c1	-1.34%
Cc1nnc(NC(=O)Cn2c(=O)sc3ccccc32)s1	-3.31%
Cc1ccc(NC(=O)c2cnc(SCC(=O)NCC3CCCO3)n(C)c2=O)cc1 (stereo not drawn)	9.35% (active)
Cc1cc(-n2cnc(-c3cn(C)nc3C)n2)no1	3.17%
COc1ccc(/C=N/NC(=O)c2cc(-c3cccc(C)c3)nc3ccccc23)cc1O	1.04%
CCOc1cccc2c1OC1(CCCCC1)N1N=C(c3cccnc3)CC21 (stereo not drawn)	2.8%
Cc1ccc(S(=O)(=O)c2c[nH]c3ccc(Cl)cc3c2=O)cc1	0.08%
COc1cccc(C(=O)Nc2nc3ccc(S(C)(=O)=O)cc3s2)c1	2.8%
O=C(NCC1CCCO1)c1cc2c(s1)CCCC2 (stereo not drawn)	11% (active)

SMILES	activation
CN1CCN(CCCNC(=O)c2ccc(/C=C3\Oc4ccccc4N(Cc4ccc(Cl)cc4)C3=O)cc2)CC1	3.44%
CC1CCCCC1NC(=O)CN1CCC(O)(c2ccc3c(c2)OCO3)CC1 (stereo not drawn)	-0.84%
COc1cc(/C=N/NC(=O)c2ccccc2)ccc1OS(=O)(=O)c1ccccc1	3.32%
O=C(NC1CCCC1)C(=O)c1c[nH]c2ccccc12	4.82%
COc1ccc(C(=O)Nc2ccc3c(c2)OCO3)cc1OC	7.86% (active)
CCC(C)N(C)C1CCN(C(=S)Nc2ccc(OC)cc2)CC1 (stereo not drawn)	1.96%
Cc1cc(C)c2nc3nc(C)cc(C)c3c(N)c2c1	60% (active)
Cc1ccsc1-c1nc(CSCC(=O)NCCN2CCCC2)c(C)o1	-0.08%
CC1(C(=O)NS(=O)(=O)C2CC2)CCCN(C(=O)CSc2ccccc2)C1 (stereo not drawn)	1.21%
CCCSC(=S)NC1CCS(=O)(=O)C1 (stereo not drawn)	-0.53%
Cc1cc(-c2n[nH]c(=S)n2/N=C/C(Br)=C/c2ccccc2)n[nH]1	2.39%
CC(C)(C)c1ccc(NC(=O)NCc2ccco2)cc1	14.5% (active)
COCC1CCN(C(=O)C2CCC(=O)N(Cc3cccc(C(F)(F)F)c3)C2)CC1 (stereo not drawn)	2.05%
CCc1ccc(NC2Nc3cc(C)nn3S2)cc1 (stereo not drawn)	8.74% (active)
Cc1ccc(C(=O)NNC(=O)c2cccs2)cc1	1.93%
Cc1ccc(C(=O)Nc2nc3ccc(Cl)cc3s2)o1	3.69%
Cc1ccc(-c2c(C)n([O-])c3c([n+]2=O)CCC3)cc1	6.67%
COc1cccc(OCCOc2cccc(/C=N/n3cnnc3)c2)c1	3.85%
CC(=O)Nc1ccc(Nc2c3ccccc3nc3ccccc23)cc1	43% (active)
CCN(CC)CCNC(=O)c1ccc(NC(=O)c2cc(-c3ccncc3)nc3ccccc23)cc1	5.3%
COc1ccc(Cn2c(C)c(C)c(C#N)c2NC(=O)Nc2ccc(F)cc2)cc1	4.61%
O=C(C1CCC1)N1CCN(S(=O)(=O)c2ccc([N+](=O)[O-])cc2)CC1	0.04%
CCCn1c(=O)c2ccccc2n2c(SCC(=O)/C(C#N)=C(\C)N)nnc12	3.09%
